Measurements reported in the RNAGym collection of RNA variant scans (doi:10.1126/science.aae0568).
Variants at the floor of the assay were thinned out.

B1: tRNA (parent)
chain: GUUCCGUUGGCGUAAUGGUAACGCGUCUCCCUCCUAAGGAGAAGACUGCGGGUUCGAGUCCCGUACGGAACG

Variants of: B1
Test: yeast fitness relative to wild type (ratio to wild type); higher = fitter; tRNA-Arg(CCU), competitive growth, 37 C, YPD
How it was run: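 Variants of the tRNA-Arg(CCU) gene, chemically synthesised with a 3% per-site mutation rate at 69 sites, were placed at the native genomic locus in Saccharomyces cerevisiae. The pooled strains were competed in YPD at 37°C for 24 hours in six parallel replicates. Gene amplicons from the start population and from each end population were read by 100-nucleotide paired-end sequencing. Darwinian fitness relative to wild type came from changes in genotype frequencies; genotypes needed ≥ 100 starting reads, and estimates < 0.5 were set to 0.5.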

A15C U16A G50A and A14U U26A C66A cannot be ordered by yeast fitness: ≤ 0.5 for the first, ≤ 0.5 for the second.

Compared with A14U G50C U53A A57U A65U, A14U C30U C60A C66U is lower in yeast fitness: 0.687 for the first, 0.618 for the second.

Going from A15C A21U G23A to A15C U19A, the yeast fitness rises from ≤ 0.5 to 0.817.

Compared with A15C G25A, A14U U28A C46G is lower in yeast fitness: 1.02 for the first, ≤ 0.5 for the second.

A15C A36U A37G A65C and A15C A36G G56A C61U cannot be ordered by yeast fitness: ≤ 0.5 for the first, ≤ 0.5 for the second.

First: A15C A45C
Second: A15C A45G
The yeast fitness of the first is higher: 0.587 for the first, 0.583 for the second.

Going from A14U U35C C55G C61G C66U to A14U G17C U53G, the yeast fitness rises from ≤ 0.5 to 0.603.

A15C G23C G39C G63A A69C and A15C G17C A36C G38C G48A cannot be ordered by yeast fitness: ≤ 0.5 for the first, ≤ 0.5 for the second.

Compared with A14U U28A G41C A42U G52A A70C, A14U C55G is higher in yeast fitness: ≤ 0.5 for the first, 0.578 for the second.

First: A14U C55A
Second: A15C A36G U47C C55A A69U
The yeast fitness of the first is higher: 0.575 for the first, 0.538 for the second.

Compared with A15C C29A C60G G68A, A15C A20G C31A U59C A69G is lower in yeast fitness: 0.609 for the first, ≤ 0.5 for the second.

A14U U19A C31U and A14U C34A C46U cannot be ordered by yeast fitness: ≤ 0.5 for the first, ≤ 0.5 for the second.

First: A15C U19C C62A
Second: A15C C49U U54C C55G U64C
The yeast fitness of the first is higher: 0.536 for the first, ≤ 0.5 for the second.

Going from A14U G44C G51A A70U to A15C C27A U32G, the yeast fitness rises from 0.596 to 0.709.

Going from A15C G17A C22U G23C G51A to A14U G41C U59A C61A C66U G68C, the yeast fitness falls from 0.565 to ≤ 0.5.

First: A14U C31G G38A
Second: A15C G41A G48C
The yeast fitness of the first is higher: 0.657 for the first, 0.568 for the second.

Compared with A15C A21G, A15C C34G U35G A36U U59A is lower in yeast fitness: 0.58 for the first, ≤ 0.5 for the second.

First: A15C U16C A43U A70G
Second: A15C G17A A42U
The yeast fitness of the first is higher: 0.532 for the first, ≤ 0.5 for the second.

Compared with A15C C66U, A14U U16A C33G is lower in yeast fitness: 0.605 for the first, ≤ 0.5 for the second.

Going from A15C U35G to A15C C31G G58A U59A A65U, the yeast fitness falls from 0.621 to ≤ 0.5.

A14U C29U C55U A69G and A15C U28A C34G C55A A57U U59C C60U cannot be ordered by yeast fitness: ≤ 0.5 for the first, ≤ 0.5 for the second.

First: A14U U32C A40C G67A
Second: A15C G18A
The yeast fitness of the first is lower: 0.529 for the first, 0.74 for the second.

First: A14U C49A A57G
Second: A14U G18C C34U
The yeast fitness of the first is higher: 0.542 for the first, ≤ 0.5 for the second.

First: A15C C62A
Second: A15C C62U
The yeast fitness of the first is lower: 0.665 for the first, 0.755 for the second.

First: A14U U16A A65U
Second: A15C C24G C34U A43G
The yeast fitness of the first is higher: 0.626 for the first, ≤ 0.5 for the second.

Going from A15C C33A to A15C G25C C29U U35C A43U A70U, the yeast fitness falls from 0.578 to ≤ 0.5.

A15C C29A C66U and A15C G23C C55A A65G cannot be ordered by yeast fitness: ≤ 0.5 for the first, ≤ 0.5 for the second.

Going from A15C A20C C55U to A15C A37C U59C, the yeast fitness rises from ≤ 0.5 to 0.814.

First: A14U C46A G51C A57U U64G
Second: A14U G23A C29G C46A C55G G68A
The yeast fitness of the first is higher: 0.584 for the first, ≤ 0.5 for the second.

Going from A15C C61U A69U to A15C U16C A43C, the yeast fitness falls from 0.571 to ≤ 0.5.

A14U G44C G51A G63A A70U and A15C G39A A65G A70U cannot be ordered by yeast fitness: ≤ 0.5 for the first, ≤ 0.5 for the second.

Compared with A14U G17A C29G C34U U35A G38C C55G A69G A70C, A15C A36U C61A is lower in yeast fitness: 0.511 for the first, ≤ 0.5 for the second.

A15C C30U G67A and A15C C33G A42C A45C cannot be ordered by yeast fitness: ≤ 0.5 for the first, ≤ 0.5 for the second.

Going from A15C G56A C61U C66U to A14U C30G, the yeast fitness rises from ≤ 0.5 to 0.516.

First: A15C G17A G18A A36C C55U C66A
Second: A14U U54C C62U
The yeast fitness of the first is higher: 0.529 for the first, ≤ 0.5 for the second.

A15C U16A A45U G48C C61U and A15C G23C C31U A57C C66U cannot be ordered by yeast fitness: ≤ 0.5 for the first, ≤ 0.5 for the second.

A15C U16C C34G C46A C61U C66G and A15C U26G U28C A37G G41A C49G C62U cannot be ordered by yeast fitness: ≤ 0.5 for the first, ≤ 0.5 for the second.

A15C C33U U47G C49U G52C G68A and A15C C30G A42C G56A A57U G63A cannot be ordered by yeast fitness: ≤ 0.5 for the first, ≤ 0.5 for the second.

Compared with A15C U19A G48A C62G U64C, A15C C24G A69U is higher in yeast fitness: ≤ 0.5 for the first, 0.533 for the second.

A15C C22A G25C U28A A36U A70G and A15C C46U C60U A65C cannot be ordered by yeast fitness: ≤ 0.5 for the first, ≤ 0.5 for the second.

Compared with A15C C31A G50A, A15C C29U G39C A42U G50U G51C A65U is higher in yeast fitness: ≤ 0.5 for the first, 0.527 for the second.

A15C C31A A37U and A14U C29U A37U G50A cannot be ordered by yeast fitness: ≤ 0.5 for the first, ≤ 0.5 for the second.

Compared with A14U G25A C61U, A14U C24G is higher in yeast fitness: 0.649 for the first, 0.657 for the second.

Compared with A15C C33U C49U, A15C A43U A65G is higher in yeast fitness: ≤ 0.5 for the first, 0.583 for the second.

A14U C29U A37U C46U U59G and A15C A20C C33U C34U C61G cannot be ordered by yeast fitness: ≤ 0.5 for the first, ≤ 0.5 for the second.

First: A15C U19A C24G C34G C46U C61A A70U
Second: A14U G17A G23C C29U C34G A43G A45C U54G
The yeast fitness of the first is higher: 0.639 for the first, ≤ 0.5 for the second.

A14U C30A C46U C62A and A15C A21G C22U A43U A57U cannot be ordered by yeast fitness: ≤ 0.5 for the first, ≤ 0.5 for the second.

First: A15C C46U G50A
Second: A15C G17C G50A A69U
The yeast fitness of the first is higher: 0.711 for the first, ≤ 0.5 for the second.

First: A15C C24A
Second: A15C C24U
The yeast fitness of the first is lower: ≤ 0.5 for the first, 0.601 for the second.

A14U C31G G38A C66U and A15C A21G C22U U47C cannot be ordered by yeast fitness: ≤ 0.5 for the first, ≤ 0.5 for the second.

A15C C30A G63A and A14U C22U C30U C46U G52C cannot be ordered by yeast fitness: ≤ 0.5 for the first, ≤ 0.5 for the second.

Going from A14U G56A to A15C C33U U47G C49U G52C, the yeast fitness falls from 0.619 to ≤ 0.5.

Compared with A15C C27G, A14U C34G is lower in yeast fitness: 0.571 for the first, ≤ 0.5 for the second.

A14U C30U C62G A65G G68C and A14U C27U C66G cannot be ordered by yeast fitness: ≤ 0.5 for the first, ≤ 0.5 for the second.

A15C C60U C66A and A14U U54C C62U G68C cannot be ordered by yeast fitness: ≤ 0.5 for the first, ≤ 0.5 for the second.

A14U C30A A65C and A14U C46A C66U cannot be ordered by yeast fitness: ≤ 0.5 for the first, ≤ 0.5 for the second.

Going from A14U C46G G63A to A14U G44C G52A U59C U64G, the yeast fitness rises from 0.53 to 0.646.

First: A15C U32A
Second: A14U G17A C22U C62A
The yeast fitness of the first is higher: 0.595 for the first, ≤ 0.5 for the second.

First: A15C C22U U54A
Second: A15C C31U U32C
The yeast fitness of the first is higher: 0.636 for the first, 0.5 for the second.

First: A15C G38C C49G G68C
Second: A14U U19A A36C G58C A69U
The yeast fitness of the first is lower: ≤ 0.5 for the first, 0.555 for the second.

Going from A14U U28A G56C G67U to A15C C27G G39C U47A, the yeast fitness rises from ≤ 0.5 to 0.689.

A14U U28A G51A and A15C G38A U54A A57U cannot be ordered by yeast fitness: ≤ 0.5 for the first, ≤ 0.5 for the second.

First: A14U C27G A37U
Second: A15C U28A
The yeast fitness of the first is lower: ≤ 0.5 for the first, 0.622 for the second.

Going from A15C G48A to A14U C49G A57U, the yeast fitness falls from 0.946 to ≤ 0.5.

Compared with A15C C27A G58A A70U, A14U C55A U59G A65C is higher in yeast fitness: 0.525 for the first, 0.561 for the second.

Compared with A15C U19A G39A, A14U U26C C31U G68A is lower in yeast fitness: 0.519 for the first, ≤ 0.5 for the second.

A15C C34A G63C and A14U C27G A36G G52C C61A cannot be ordered by yeast fitness: ≤ 0.5 for the first, ≤ 0.5 for the second.

A14U C30A G38A C55A A65C and A14U C55A A65C cannot be ordered by yeast fitness: ≤ 0.5 for the first, ≤ 0.5 for the second.

First: A15C C31U G68C
Second: A15C C31U G38A G56C A70U
The yeast fitness of the first is lower: ≤ 0.5 for the first, 0.581 for the second.

A14U G41C C49U A65U and A15C C34G A37U C46G cannot be ordered by yeast fitness: ≤ 0.5 for the first, ≤ 0.5 for the second.

A14U C24G A36G C66U and A15C C55U A65G cannot be ordered by yeast fitness: ≤ 0.5 for the first, ≤ 0.5 for the second.

Compared with A14U U35G C62G, A15C A40U A70U is higher in yeast fitness: ≤ 0.5 for the first, 0.563 for the second.

Compared with A14U C27G, A14U U35C C55A C60A is lower in yeast fitness: 0.611 for the first, ≤ 0.5 for the second.

A14U C27A C33U U47C C49U G51A and A14U C30U C34U A45U cannot be ordered by yeast fitness: ≤ 0.5 for the first, ≤ 0.5 for the second.

A15C C31A U59C A69G and A15C U19C A21G C34U cannot be ordered by yeast fitness: ≤ 0.5 for the first, ≤ 0.5 for the second.

First: A15C
Second: A15C C24G A37C C60U
The yeast fitness of the first is higher: 0.904 for the first, ≤ 0.5 for the second.

A14U C33G A37G A40C C49G G67C and A14U G17A G23C C29U C34G A45C U54G G56A cannot be ordered by yeast fitness: ≤ 0.5 for the first, ≤ 0.5 for the second.

A15C A40C U54C and A15C C31G C33G C55U cannot be ordered by yeast fitness: ≤ 0.5 for the first, ≤ 0.5 for the second.

First: A15C G39A C62U
Second: A15C C46U A57G C66A
The yeast fitness of the first is higher: 0.553 for the first, ≤ 0.5 for the second.

Going from A15C A65G to A14U C27U A69G, the yeast fitness falls from 0.829 to ≤ 0.5.

Going from A15C G63A to A15C G63C, the yeast fitness rises from 0.61 to 0.616.

Compared with A15C A43C G48C, A14U U59C A70C is lower in yeast fitness: 0.544 for the first, ≤ 0.5 for the second.

Compared with A14U U28A C33U, A15C U19A A21G C22G C30U C55G is lower in yeast fitness: 0.714 for the first, ≤ 0.5 for the second.

With A14U G48A A70U the yeast fitness was 0.661.
